AF4-AF9 inh: inhibitors of human MLL-AF4/AF9 interaction. AlphaScreen, biotin-AF4 peptide binding to FLAG-AF9. AID 651704. 0.47% of 350,000 active. inhibition, % at 10 µM. P42568;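 active = every replicate reaching a set inhibition limit, whatever the replicate mean, cut at about 25% in these data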;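 note: 0% = plate neutral control median and 100% = total signal loss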
Target sequence (P42568 whole entry, looked up): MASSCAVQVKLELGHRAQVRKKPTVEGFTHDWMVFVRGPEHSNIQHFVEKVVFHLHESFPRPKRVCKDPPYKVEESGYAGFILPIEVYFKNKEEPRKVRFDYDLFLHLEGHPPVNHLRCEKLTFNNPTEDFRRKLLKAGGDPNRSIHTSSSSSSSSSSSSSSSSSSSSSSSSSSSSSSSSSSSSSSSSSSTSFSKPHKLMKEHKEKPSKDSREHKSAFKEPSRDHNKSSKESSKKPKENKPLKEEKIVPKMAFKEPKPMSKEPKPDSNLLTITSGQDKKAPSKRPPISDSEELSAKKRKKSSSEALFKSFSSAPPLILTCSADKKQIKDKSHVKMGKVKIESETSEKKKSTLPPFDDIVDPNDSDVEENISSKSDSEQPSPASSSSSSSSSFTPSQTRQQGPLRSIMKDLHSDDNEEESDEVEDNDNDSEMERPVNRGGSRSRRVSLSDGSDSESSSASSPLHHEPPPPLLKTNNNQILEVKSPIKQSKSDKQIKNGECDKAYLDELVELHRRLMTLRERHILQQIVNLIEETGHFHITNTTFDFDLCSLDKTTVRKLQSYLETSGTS
RAD54 branch: blocks human RAD54 Holliday junction branch migration; Q92698; AID 602329; inhibition, % at 10.4 µM; FAM/BHQ fluorescence; 0.14% of 360,000 active;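 active = mean normalized replicate activity at least 40 and at least half of replicates scoring 40 or more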;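 note: 0% = median of neutral control wells and 100% = median of positive control wells; inhibitors cause a drop in the FAM fluorescence signal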
FN deposit inh: fibronectin deposition inhibition; AID 743247; 0.086% of 350,000 active; AH1F fibroblasts, Alexa488-fibronectin deposition fluorescence, overnight; inhibition, % at 12.6 µM;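 active = mean inhibition across replicates of 30% or more, regardless of how many single replicates reach that level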;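 note: positive control wells lacked labelled fibronectin entirely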
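Test system: AH1F fibroblast monolayer depositing Alexa488-labelled fibronectin into matrix. Input: 10000 cells per well. Technique: fluorescence, ex 485 nm, em 525 nm. Buffer or medium: DMEM plus 2% serum, read in PBS. Timing: 1 h cell adhesion before compound, then overnight fibronectin incubation. Compound: single dose, pinned. Read-out basis: inhibition from reduced deposited-fibronectin fluorescence.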
RAD52 inh: blocks human RAD52 DNA annealing; P43351; recombinant RAD52 DNA annealing, FRET fluorescence; inhibition, % at 18.7 µM; 0.46% of 360,000 active;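 active = every replicate showing at least 50% inhibition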
NSD2 inh: blocks human histone methyltransferase NSD2. inhibition, % at 12.5 µM. O96028. AID 743445. NSD2 peptide methylation, AlphaScreen, 120 min. 0.54% of 310,000 active; in the data active = inhibition above about 50%
N-glyco inh: N-linked glycosylation inhibition; reporter increase, % at 12.5 µM; 0.23% of 360,000 active; D54 ERlucT glycosylation luciferase reporter, 24 h; percent of 100 nM tunicamycin response;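 active = mean luciferase reporter signal, scaled so untreated is 0 and the glycosylation-blocking control 100, at or above a set limit in every replicate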;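 note: luciferase carries N-glycosylation sites so blocking glycosylation raises the light; 0% = median of neutral control wells and 100% = median of 100 nM tunicamycin wells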
Starred values were filed as active, the others as inactive; x = no result given; + = active, no number; ! = a repeat was not active. The list is not random: actives were taken first. Their share in the collection is about 1.2%.

SMILES	AF4-AF9 inh	RAD54 branch	FN deposit inh	RAD52 inh	NSD2 inh	N-glyco inh
CCOC(=O)c1ccccc1NC(=O)Cn1c(-c2nonc2N)nc2ccccc21	x	-3	+	x	18	23
NS(=O)(=O)c1cc(C(=O)NC2CCSc3ccccc32)ccc1Cl (centres undefined)	0	-1	-3	-14	180*	1
Cc1ccc(S(=O)(=O)Nc2ccc3c(c2)C(=O)N([C@H](C)CO)C[C@@H](C)[C@H](CN(C)S(C)(=O)=O)O3)cc1	-2	-12	-7	-3	x	x
OCCCCCN=c1cc(-c2ccccc2)oc2ccc(Cl)cc12	x	x	x	x	3	51*
O=C(CNC(=O)c1ccc(Cl)cc1Cl)OCC(=O)N1CCOCC1	x	x	x	x	-2	x
CN(C)C(=O)c1cccc(-c2ccccc2[C@H]2[C@H](C#N)N(C(=O)C3CCC3)[C@H]2CO)c1	-1	x	-4	62*	x	x
CC(=O)N(C)c1ccc(N=Nc2c(C)[nH]n(-c3ccccc3)c2=O)cc1	-25	-12	-3	-6	17	2
Cc1csc(Nc2ccccc2)[n+]1C	4	0	-4	0	3	1
Cn1cnc([N+](=O)[O-])c1Sc1ncnc2nc[nH]c12	x	3	1	-42	x	130*
O=C1NNC(c2ccccc2)=N/C1=C\c1ccccc1Cl	4	-1	17	-17	93*	7
COc1ccc(C(=O)/C=C\c2ccc(NC(=O)c3cccs3)cc2)cc1	x	2	-3	x	0	48*
C[C@@H]1CN([C@H](C)CO)C(=O)c2cc(NC(=O)Nc3ccc4c(c3)OCO4)ccc2O[C@H]1CN(C)S(=O)(=O)c1ccccc1	6	1	x	-7	x	x
CCOc1nc2c(c(C)nn2-c2ccccc2)c(C)c1CCC(=O)NCCN1CCOCC1	x	x	x	x	0	x
COc1cc2sc3cc(NCCCN4CCOCC4)ccc3c(=O)c2cc1OC	3	22	-4	81*	x	10
O=C(C[C@H]1CC[C@@H]2[C@H](COC[C@H](O)CN2Cc2cocn2)O1)NCc1cccc(F)c1	0	-5	11	-11	x	x
Cc1cccc(-c2ccc(C3[C@@H]4CN(Cc5ccccc5)C[C@H]3N4)cc2)c1 (some centres undefined)	8	x	-11	50*	x	x
COc1ccc2c3c([nH]c2c1)[C@@H](CO)N(C(=O)NC(C)C)CC31CN(C(=O)C2CCCCC2)C1	-1	x	x	6	x	x
CC(C)NC(=O)N(C)C[C@@H]1Oc2ccccc2CC(=O)N(C)C[C@H]1C	x	x	-1	x	x	x
Nc1ccc(C(=O)O)cc1[N+](=O)[O-]	0	-10	1	-1	x	0
COc1ccc(CCCc2n[nH]c(=S)o2)cc1C	-5	-6	-17	-2	1	1
O=C1CN(/N=C/c2ccc([N+](=O)[O-])o2)C(=O)N1	25*	-5	4	-47	x	2
CCNC(=S)NCc1ccc2[nH]c(C)cc2c1	27*	-7	2	21	x	1
CCC(=O)N1CCC2(CC1)CN(Cc1ccc3c(c1)OCO3)[C@@H](CO)c1c2c2ccc(OC)cc2n1C	2	x	x	x	x	x
C[C@H]1CCCCO[C@H](CN(C)C(=O)Nc2ccc(F)cc2)[C@@H](C)CN([C@@H](C)CO)C(=O)c2cc(NC(=O)Nc3ccc4c(c3)OCO4)ccc2O1	32*!	0	-8	-14	x	-5
CN1CCCCN2[C@H](CO)[C@H](c3ccc(-c4ccccc4)cc3)[C@H]2C1	-6	3	x	9	x	x
SMILES	AF4-AF9 inh	RAD54 branch	FN deposit inh	RAD52 inh	NSD2 inh	N-glyco inh
Cc1ccc2c(c1)[C@H]1[C@H](CO2)[C@H](c2ccccc2)[C@]2(C)C(=O)Nc3cc(Cl)ccc3C(=O)N12	x	8	x	x	x	22
CCc1ccc(NC(=O)Cn2c(=O)n(CCC(=O)NC3CCN(Cc4ccccc4)CC3)c(=O)c3ccccc32)cc1	1	-6	-4	-8	x	38*
C[C@@]12C(=O)Nc3cc(F)ccc3C(=O)N1[C@H]1c3ccccc3OC[C@@H]1[C@@H]2c1ccccc1	x	-15	x	x	x	26*
COc1cc(/C=C2/CCC/C(=C\c3cc(O)c(OC)c(Cl)c3)C2=O)cc(Cl)c1O	x	1	26	x	9	35*
CN1CCN(C(=S)c2cn(Cc3ccc(Br)cc3)c3ccccc23)CC1	27*	x	x	-4	4	-4
Cc1ccc(N2C(=O)Nc3ccccc3C2(O)C(=O)N2CCN(c3ccccn3)CC2)cc1C (centres undefined)	-6	16	-3	-16	-2	29*
C=CCn1c(C)csc1=Nc1ccc(C(C)=O)cc1	4	x	5	-11	2	-1
CC(C)N1CCc2c(sc(NC(=O)c3ccc(S(=O)(=O)N4CCOCC4)cc3)c2C(N)=O)C1	-3	21	x	-244	x	-4
COc1ccc2c3c([nH]c2c1)[C@H](CO)N(C(C)=O)CC31CN(Cc2cc(-c3ccccc3)on2)C1	26*	x	x	-15	x	x
CS(=O)(=O)n1nc(-c2ccc(Cl)cc2)nc1N	-1	x	2	-19	-11	0
O=S(=O)(O)c1cc(O)c(N=Nc2ccc(O)cc2O)c2ccccc12	34*	-12	0	-6	92*	-6
CNC[C@@H]1Oc2ccc(NC(=O)Nc3cccc4ccccc34)cc2C(=O)N([C@H](C)CO)C[C@H]1C	1	17	x	1	x	x
COc1ccc2c3c(n(C)c2c1)[C@H](CO)NCC31CN(Cc2ccncc2)C1	4	x	x	x	x	x
O=C(NCc1ccc2c(c1)OCO2)c1ccc2c(c1)C(=O)N(Cc1cccnc1)C2=O	x	2	x	x	0	0
C[C@@H]1CCCCO[C@@H](CN(C)Cc2ccc3c(c2)OCO3)[C@H](C)CN([C@@H](C)CO)C(=O)c2cc(NC(=O)Nc3ccc(C(F)(F)F)cc3)ccc2O1	3	7	-12	51*	x	x
O=C(c1ncn(Cc2ccccc2)c1C(=O)N1CCN(c2ccccc2)CC1)N1CCN(c2ccccc2)CC1	9	-18	5	-14	x	50*
C[C@@H]1CN([C@@H](C)CO)C(=O)c2cc(C#CC3CCCCC3)cnc2O[C@@H]1CN(C)Cc1ccncc1	8	-2	x	10	x	x

Screening data: PubChem, Broad Institute
